The M2OR odorant receptor database

biological target: T1, OR1G1 (Homo sapiens) (UniProt P47890); settings: stereoisomer not certain
T1 sequence (whole entry): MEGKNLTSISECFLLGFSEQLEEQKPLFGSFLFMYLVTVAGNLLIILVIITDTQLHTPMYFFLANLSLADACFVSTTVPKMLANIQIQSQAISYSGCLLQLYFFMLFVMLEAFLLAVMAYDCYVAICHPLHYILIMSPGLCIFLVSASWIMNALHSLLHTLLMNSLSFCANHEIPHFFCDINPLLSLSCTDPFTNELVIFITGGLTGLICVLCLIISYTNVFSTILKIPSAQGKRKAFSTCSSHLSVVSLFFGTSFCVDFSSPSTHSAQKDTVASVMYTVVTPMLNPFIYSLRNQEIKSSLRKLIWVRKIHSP
Procedure, shortened: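 Transient luciferase assays in mammalian cell lines were common, though methods varied by source. The values come from published papers and their supplementary material, with extra details from the original authors when needed. Responsive refers to a measured signal the original authors judged statistically different from baseline, and non-responsive (inactive) to the remainder.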

Odorant receptor agonist call, active:
CCCCCCCCCCCCO
CCCC(=O)OCC
CCCCCCCCCO
CCCCCCC(C)O (stereo not given)
CC(=O)OCCC(C)C
CC12CCC(CC1=O)C2(C)C (stereo not given)
O=c1ccc2ccccc2o1
CCCCCC(O)CC (stereo not given)
CCCCCCO
C=C(C)C1CC=C(C)CC1 (stereo not given)
CCCCCCCCCC(=O)[O-].[H+]
CCCC(=O)SC
Cc1occc(=O)c1O
CCCCCCCC(C)O (stereo not given)
CCCCCC=O
CC=Cc1ccc(OC)cc1
CCCCCCCCCC(=O)OC
CCCCCCCC(=O)OC
CCCCC(CC)CO (stereo not given)
c1cscn1

Odorant receptor agonist call, inactive:
CCCCCCC(=O)OC
O=C(O)C=Cc1ccccc1
CCCCCC(=O)OCC
CCCCCCC(=O)[O-].[H+]
CCOC(=O)C(C)C
CCCCCCCCCCC(C)=O
CCCCCCCCCCCC(=O)O
CCCCCCCCCCCC=O
CCCCCC(=O)OC
COc1nccnc1CC(C)C
CCCCOC(=O)CCC
CCCCCCC(C)=O
CSC
CC(C)=CCCC(C)=CC#N
CC(=O)CCC=C(C)C
